# Measured values published in ChEMBL document CHEMBL1145835, “Novel potent 5-HT(1F) receptor agonists: structure-activity studies of a series of substituted N-[3-(1-methyl-4-piperidinyl)-1H-pyrrolo[3,2-b]pyridin-5-yl]amides” (J Med Chem, 2003).
# Target: T1, 5-hydroxytryptamine receptor 1A (Homo sapiens, UniProt P08908)
# T1 sequence (P08908 whole entry): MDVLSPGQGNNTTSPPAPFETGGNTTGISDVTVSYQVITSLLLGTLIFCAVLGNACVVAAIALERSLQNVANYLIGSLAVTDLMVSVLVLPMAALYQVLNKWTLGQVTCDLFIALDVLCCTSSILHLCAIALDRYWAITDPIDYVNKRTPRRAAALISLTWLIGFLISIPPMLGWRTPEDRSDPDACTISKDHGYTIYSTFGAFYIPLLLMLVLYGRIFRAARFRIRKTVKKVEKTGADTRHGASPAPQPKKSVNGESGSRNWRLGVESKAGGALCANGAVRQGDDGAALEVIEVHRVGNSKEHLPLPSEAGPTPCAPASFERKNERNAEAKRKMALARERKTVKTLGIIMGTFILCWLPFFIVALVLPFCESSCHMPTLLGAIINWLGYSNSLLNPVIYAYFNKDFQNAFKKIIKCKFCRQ
# Test: In vitro binding affinity by radioligand binding assay using cell line expressing human 5-hydroxytryptamine 1A receptor
# Outline: (§1)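 Ki (nM) from radioligand binding on cell lines each expressing one human serotonin receptor subtype. Values are means of at least three determinations with SEM. ND: Ki not determined, when a 10⁻⁷ M test ligand gave <50% displacement of radioligand.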
row,SMILES,Ki
1,CC(=O)Nc1ncc2[nH]cc(C3CCN(C)CC3)c2n1,780 nM
2,CN1CCC(c2c[nH]c3ccc(NC(=O)c4cccc(F)c4)nc23)CC1,135 nM
3,COc1ccccc1C(=O)Nc1ccc2[nH]cc(C3CCN(C)CC3)c2n1,20 nM
4,CN1CCC(c2c[nH]c3ccc(NC(=O)c4cccc([N+](=O)[O-])c4)nc23)CC1,130 nM
5,CN1CCC(c2c[nH]c3ccc(NC(=O)c4ccccc4F)nc23)CC1,42 nM
6,CN1CCC(c2c[nH]c3ccc(NC(=O)c4ccc(F)cc4)cc23)CC1,22 nM
7,CC(=O)Nc1ccc2[nH]cc(C3CCN(C)CC3)c2c1,68 nM
8,Cc1ccccc1C(=O)Nc1ccc2[nH]cc(C3CCN(C)CC3)c2n1,106 nM
9,COc1cccc(C(=O)Nc2ccc3[nH]cc(C4CCN(C)CC4)c3n2)c1,98 nM
10,Cc1ccc(C(=O)Nc2ccc3[nH]cc(C4CCN(C)CC4)c3n2)cc1,30 nM
11,CN1CCC(c2c[nH]c3cnc(NC(=O)c4ccc(F)cc4)cc23)CC1,17 nM
12,CN1CCC(c2c[nH]c3ccc(NC(=O)C4CCCCC4)nc23)CC1,660 nM
13,CC(=O)Nc1cc2c(C3CCN(C)CC3)c[nH]c2cn1,2 nM
14,CN1CCC(c2c[nH]c3ccc(NC(=O)c4ccc([N+](=O)[O-])cc4)nc23)CC1,38 nM

# Target: 5-hydroxytryptamine receptor 1D (Homo sapiens, UniProt P28221)
# Test: In vitro binding affinity by radioligand binding assay using cell line expressing human 5-hydroxytryptamine 1D receptor
# Outline: as §1
# Sequence of 5-hydroxytryptamine receptor 1D (P28221 whole entry): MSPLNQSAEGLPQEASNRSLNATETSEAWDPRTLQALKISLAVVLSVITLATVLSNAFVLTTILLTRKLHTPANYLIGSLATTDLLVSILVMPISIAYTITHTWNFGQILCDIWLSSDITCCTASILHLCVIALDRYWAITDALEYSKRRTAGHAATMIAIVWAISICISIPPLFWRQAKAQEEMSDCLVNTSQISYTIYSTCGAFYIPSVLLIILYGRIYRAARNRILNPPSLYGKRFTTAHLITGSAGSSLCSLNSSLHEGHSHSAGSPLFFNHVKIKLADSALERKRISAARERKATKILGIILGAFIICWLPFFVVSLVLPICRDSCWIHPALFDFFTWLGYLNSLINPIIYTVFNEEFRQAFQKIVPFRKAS
row,SMILES,Ki
1,CC(=O)Nc1ncc2[nH]cc(C3CCN(C)CC3)c2n1,470 nM
2,CN1CCC(c2c[nH]c3ccc(NC(=O)c4cccc(F)c4)nc23)CC1,690 nM
3,CN1CCC(c2c[nH]c3ccc(NC(=O)c4cccc([N+](=O)[O-])c4)nc23)CC1,330 nM
4,CN1CCC(c2c[nH]c3ccc(NC(=O)c4ccc(F)cc4)cc23)CC1,430 nM
5,CC(=O)Nc1ccc2[nH]cc(C3CCN(C)CC3)c2c1,150 nM
6,Cc1ccccc1C(=O)Nc1ccc2[nH]cc(C3CCN(C)CC3)c2n1,440 nM
7,CN1CCC(c2c[nH]c3cnc(NC(=O)c4ccc(F)cc4)cc23)CC1,53 nM
8,CC(=O)Nc1cc2c(C3CCN(C)CC3)c[nH]c2cn1,39 nM
9,CN1CCC(c2c[nH]c3ccc(NC(=O)c4ccc([N+](=O)[O-])cc4)nc23)CC1,340 nM

# Target: T2, 5-hydroxytryptamine receptor 1F (Homo sapiens, UniProt P30939)
# T2 sequence (P30939 whole entry): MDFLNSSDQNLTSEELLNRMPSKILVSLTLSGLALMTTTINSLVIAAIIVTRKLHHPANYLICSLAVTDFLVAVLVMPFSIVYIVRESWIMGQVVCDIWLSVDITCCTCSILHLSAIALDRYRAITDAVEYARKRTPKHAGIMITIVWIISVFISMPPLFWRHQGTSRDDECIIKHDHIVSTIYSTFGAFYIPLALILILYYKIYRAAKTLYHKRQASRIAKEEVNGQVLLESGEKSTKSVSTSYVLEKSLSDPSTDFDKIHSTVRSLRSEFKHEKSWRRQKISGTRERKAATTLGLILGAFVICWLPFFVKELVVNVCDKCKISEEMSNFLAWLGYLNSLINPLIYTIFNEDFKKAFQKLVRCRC
# Test: In vitro binding affinity was determined by radioligand binding assay using cell line expressing human 5-hydroxytryptamine 1F receptor
# Outline: as §1
row,SMILES,Ki
1,CC(=O)Nc1ncc2[nH]cc(C3CCN(C)CC3)c2n1,220 nM
2,CN1CCC(c2c[nH]c3ccc(NC(=O)c4cccc(F)c4)nc23)CC1,11 nM
3,COc1ccccc1C(=O)Nc1ccc2[nH]cc(C3CCN(C)CC3)c2n1,20 nM
4,CN1CCC(c2c[nH]c3ccc(NC(=O)c4cccc([N+](=O)[O-])c4)nc23)CC1,42 nM
5,CN1CCC(c2c[nH]c3ccc(NC(=O)c4ccccc4F)nc23)CC1,19 nM
6,CN1CCC(c2c[nH]c3ccc(NC(=O)c4ccc(F)cc4)cc23)CC1,2.1 nM
7,CC(=O)Nc1ccc2[nH]cc(C3CCN(C)CC3)c2c1,9.7 nM
8,Cc1ccccc1C(=O)Nc1ccc2[nH]cc(C3CCN(C)CC3)c2n1,12 nM
9,COc1cccc(C(=O)Nc2ccc3[nH]cc(C4CCN(C)CC4)c3n2)c1,16 nM
10,Cc1ccc(C(=O)Nc2ccc3[nH]cc(C4CCN(C)CC4)c3n2)cc1,12 nM
11,CN1CCC(c2c[nH]c3cnc(NC(=O)c4ccc(F)cc4)cc23)CC1,13 nM
12,CN1CCC(c2c[nH]c3ccc(NC(=O)C4CCCCC4)nc23)CC1,20 nM
13,CC(=O)Nc1cc2c(C3CCN(C)CC3)c[nH]c2cn1,210 nM
14,CN1CCC(c2c[nH]c3ccc(NC(=O)c4ccc([N+](=O)[O-])cc4)nc23)CC1,7.7 nM

# Target: 5-hydroxytryptamine receptor 1B (Homo sapiens, UniProt P28222)
# Test: In vitro binding affinity by radioligand binding assay using cell line expressing human 5-hydroxytryptamine 1B receptor
# Outline: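 Ki (nM) from radioligand binding on cell lines each expressing one human serotonin receptor subtype. Values are means of at least three determinations with SEM.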
# Sequence of 5-hydroxytryptamine receptor 1B (P28222 whole entry): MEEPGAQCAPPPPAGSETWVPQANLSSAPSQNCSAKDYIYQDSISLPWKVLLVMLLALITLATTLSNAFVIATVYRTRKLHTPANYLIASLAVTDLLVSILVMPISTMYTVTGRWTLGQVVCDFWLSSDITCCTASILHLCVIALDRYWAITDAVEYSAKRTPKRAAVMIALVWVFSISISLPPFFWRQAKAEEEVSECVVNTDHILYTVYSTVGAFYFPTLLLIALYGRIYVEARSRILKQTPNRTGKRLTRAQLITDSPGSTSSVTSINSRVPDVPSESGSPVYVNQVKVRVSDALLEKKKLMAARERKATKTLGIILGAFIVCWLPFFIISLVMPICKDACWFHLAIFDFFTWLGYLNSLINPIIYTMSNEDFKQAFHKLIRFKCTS
row,SMILES,Ki
1,CC(=O)Nc1ncc2[nH]cc(C3CCN(C)CC3)c2n1,2900 nM
2,CN1CCC(c2c[nH]c3ccc(NC(=O)c4cccc(F)c4)nc23)CC1,1600 nM
3,COc1ccccc1C(=O)Nc1ccc2[nH]cc(C3CCN(C)CC3)c2n1,750 nM
4,CN1CCC(c2c[nH]c3ccc(NC(=O)c4cccc([N+](=O)[O-])c4)nc23)CC1,390 nM
5,CC(=O)Nc1ccc2[nH]cc(C3CCN(C)CC3)c2c1,390 nM
6,Cc1ccccc1C(=O)Nc1ccc2[nH]cc(C3CCN(C)CC3)c2n1,150 nM
7,CN1CCC(c2c[nH]c3cnc(NC(=O)c4ccc(F)cc4)cc23)CC1,80 nM
8,CN1CCC(c2c[nH]c3ccc(NC(=O)c4ccc([N+](=O)[O-])cc4)nc23)CC1,270 nM
